Published values gathered from unrelated publications.
Compare with care: the assays were run in different laboratories.
CES1: Liver carboxylesterase 1 (CES1, Homo sapiens, UniProt P23141)
gag-pol protease: Gag-Pol polyprotein, protease (gag-pol, Human immunodeficiency virus type 1 group M subtype B, UniProt P04585)
F2: Prothrombin (F2, Homo sapiens, UniProt P00734)
KCNH2: Voltage-gated inwardly rectifying potassium channel KCNH2 (KCNH2, Homo sapiens, UniProt Q12809)

C=CCc1ccc(O)c(-c2cc(CC=C)ccc2O)c1 — Ki (CES1; enzyme activity, inhibitor): 0.094 µM
COc1ccc(S(=O)(=O)N(CC(C)C)C[C@@H](O)[C@H](Cc2ccccc2)NC(=O)O[C@@H]2CCC[C@@]23CCO[C@@H](c2ccccc2OC)C3)cc1 — Ki (gag-pol protease; enzyme activity, inhibitor): 0.0167 µM
CCOC(=O)N[C@@H](CCCNC(=N)N)C(=O)N[C@@H](CCC(N)=O)C(=O)N[C@@H](Cc1ccccc1)C(=O)N[C@@H](CCCNC(=N)N)C(=O)c1nc2ccccc2s1 — Ki (F2; cell-free assay): > 10 µM
CCOC(=O)c1ccc(OC(=O)CCCCCN=C(N)N)cc1 — IC50 (F2; enzyme activity, inhibitor): 0.588 µM
CC(C)=CCC[C@](C)(O)[C@H]1CC[C@]2(C)[C@@H]1[C@H](O)C[C@@H]1[C@@]3(C)CC[C@H](O)C(C)(C)[C@@H]3[C@@H](O[C@@H]3O[C@H](CO)[C@@H](O)[C@H](O)[C@H]3O)C[C@]12C — Kd (Aldo-keto reductase family 1 member B10 (AKR1B10, Homo sapiens, UniProt O60218); binding, BLI): 3.19 µM
Cn1c(=O)n(CCCCN2CCC3(CC2)OCc2ccccc23)c2ccccc21 — Ki (Sodium-dependent dopamine transporter (Slc6a3, Rattus norvegicus, UniProt P23977); ligand displacement, radioligand; cell membranes): 0.311 µM
COc1c2c(cc3c1-c1c(cc4c(c1OC)OCO4)C[C@H](C)[C@H](C)C3)OCO2 — Ki (CES1; enzyme activity, inhibitor): 0.0898 µM
CC(=O)c1c(C)c2cnc(Nc3ccc(C4CCN(CCS(C)(=O)=O)CC4)cn3)nc2n(C2CCCC2)c1=O — IC50 (KCNH2; ion current, inhibitor): > 30 µM
COc1ccc(S(=O)(=O)N(CC(C)C)C[C@@H](O)[C@H](Cc2ccccc2)NC(=O)O[C@@H]2CCC[C@@]23CCO[C@@H](c2cc(OC)cc(OC)c2)C3)cc1 — Ki (gag-pol protease; enzyme activity, inhibitor): 0.0355 µM
NCCc1c[nH]c2ccc(O)cc12 — Kd (tlpQ (Pseudomonas aeruginosa, UniProt Q9I0I4); binding, ITC): > 1000 µM
CS(=O)(=O)N[C@@H](CCC(N)=O)C(=O)N[C@@H](Cc1ccccc1)C(=O)N[C@@H](CCCNC(=N)N)C(=O)c1nccs1 — Ki (F2; cell-free assay): > 10 µM
COc1cc2c(cc1OC)CN(CCc1ccc(NC(=O)c3cccc4c(=O)c5cccc(OC)c5[nH]c34)cc1)CC2 — Ki (5-hydroxytryptamine receptor 1B (HTR1B, Homo sapiens, UniProt P28222); cell-free assay): > 10 µM
COc1ccc(S(=O)(=O)N(CC(C)C)C[C@@H](O)[C@H](Cc2ccccc2)NC(=O)O[C@H]2CCC[C@@]23CCO[C@@H](c2cccc(OC)c2)C3)cc1 — Ki (gag-pol protease; enzyme activity, inhibitor): 1.08 µM
O=c1c2cc(Cl)c(CO)cc2[nH]c(=S)n1Cc1cccnc1 — IC50 (KCNH2; ion current, inhibitor, patch clamp; pH 7.4): > 10 µM
